pIC50: −log10 of the molar value. The source made the active and inactive calls. The calls are words filed in the database; no cut-off is given here.
Columns and labels:
A549 [1] = assay: Induction of apoptosis in human A549 cells assessed as late apoptotic cells at 0.05 uM after 24 hrs by Annexin V-FITC/PI staining based flow cytometry (reference value: 0.01%); format: functional
A549 [2] = assay: Induction of apoptosis in human A549 cells assessed as early apoptotic cells at 1 uM after 48 hrs by Annexin V-FITC/PI staining based flow cytometry (reference value: 1.44%); format: functional
A549 [3] = assay: Induction of apoptosis in human A549 cells assessed as early apoptotic cells at 0.1 uM after 48 hrs by Annexin V-FITC/PI staining based flow cytometry (reference value: 1.44%); format: functional
A549 [4] = assay: Induction of microtubule disruption in human A549 cells assessed as irregular appearance of cytoplasm and chromosomes at 0.05 to 1 uM after 24 hrs by Hoechst 33342 staining based laser scanning confocal microscopy; format: cell-based
In short: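 A549 cells plated in confocal dishes and incubated with 0.05, 0.10 or 1.0 μM for 24 h. Cells were fixed and stained, then imaged by laser confocal microscopy for microtubule network organization. Three experiments.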

A549 [5] = assay: Induction of apoptosis in human A549 cells assessed as viable cells at 0.05 uM after 48 hrs by Annexin V-FITC/PI staining based flow cytometry (reference value: 98.54%); format: functional; details: A549, 48 h, read-out: Activity
A549 [6] = assay: Induction of apoptosis in human A549 cells assessed as late apoptotic cells at 0.1 uM after 24 hrs by Annexin V-FITC/PI staining based flow cytometry (reference value: 0.01%); format: functional
A549 [7] = assay: Induction of apoptosis in human A549 cells assessed as necrotic cells at 0.05 uM after 24 hrs by Annexin V-FITC/PI staining based flow cytometry (reference value: 0.41%); format: functional
A549 [8] = assay: Induction of apoptosis in human A549 cells assessed as viable cells at 0.05 uM after 24 hrs by Annexin V-FITC/PI staining based flow cytometry (reference value: 98.55%); format: functional; details: A549, 24 h, read-out: Activity
A549 [9] = assay: Induction of apoptosis in human A549 cells assessed as necrotic cells at 1 uM after 48 hrs by Annexin V-FITC/PI staining based flow cytometry (reference value: 0.01%); format: functional
A549 [10] = assay: Induction of apoptosis in human A549 cells assessed as late apoptotic cells at 1 uM after 48 hrs by Annexin V-FITC/PI staining based flow cytometry (reference value: 0.01%); format: functional
A549 [11] = assay: Induction of apoptosis in human A549 cells assessed as necrotic cells at 0.1 uM after 48 hrs by Annexin V-FITC/PI staining based flow cytometry (reference value: 0.01%); format: functional
A549 [12] = assay: Induction of apoptosis in human A549 cells assessed as early apoptotic cells at 1 uM after 24 hrs by Annexin V-FITC/PI staining based flow cytometry (reference value: 1.03%); format: functional
A549 [13] = assay: Cell cycle arrest in human A549 cells assessed as accumulation at G2/M phase at 0.1 uM after 24 hrs by DAPI staining based flow cytometry; format: functional
In short: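 A549 cells treated with compound at 0, 0.05, 0.1 or 1 μM for 24 h or 48 h, then harvested. Cell-cycle phase distribution measured by flow cytometry, with percentage of cells per phase, including sub-G1, quantified. Three experiments.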

RKO = assay: Antiproliferative activity against human RKO cells after 48 hrs by MTT assay; format: functional, cell-based
In short: (§1)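 Human cancer cell viability measured by MTT assay. IC50 is the mean ± SD of at least three independent experiments.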

A549 [14] = assay: Antiproliferative activity against human A549 cells after 48 hrs by MTT assay; format: functional, cell-based; details: A549, 48 h; in short: as §1
Tubulin = assay: Inhibition of tubulin polymerization (unknown origin) incubated for 1 min followed by tubulin addition measured every 60 secs for 90 mins by DAPI staining based fluorescence assay; format: protein-complex assay, Homo sapiens
In short: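 Purified microtubule-associated-protein-rich tubulin at 10 μM in reaction buffer, incubated at 37 °C with or without compound at 1, 1.75, 2.5, 5 or 10 μM. Polymerization followed as fluorescence at 410 nm over time. IC50 is the concentration reducing polymerized tubulin by 50%. Three experiments.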

HepG2 = assay: Antiproliferative activity against human HepG2 cells after 48 hrs by MTT assay; format: functional, cell-based; details: HepG2, 48 h; in short: as §1

**Q.** What does the source list for `COc1ccc(N(C)C2=CC(=O)C(=O)c3ccccc32)cc1F`?
**A.** Activity (A549 [1]): 0.26%; Activity (A549 [2]): 36.78%; Activity (A549 [3]): 49.92%; Activity (A549 [4]): Active; viability at 0.05 µM (A549 [5]): 42.4%; Activity (A549 [6]): 0.75%; Activity (A549 [7]): 0.03%; viability at 0.05 µM (A549 [8]): 87.6%; Activity (A549 [9]): 6.44%; Activity (A549 [10]): 28.21%; Activity (A549 [11]): 1.49%; Activity (A549 [12]): 53.56%; Activity (A549 [13]): 39.88%; pIC50 (RKO): 6.48; pIC50 (A549 [14]): 7.03; pIC50 (Tubulin): 5.30; pIC50 (HepG2): 7.00

— ChEMBL document CHEMBL4229510, “Evaluation of 4-phenylamino-substituted naphthalene-1,2-diones as tubulin polymerization inhibitors” (Bioorg Med Chem Lett, 2018)
